Measured values as given in ChEMBL document CHEMBL4680357, “The Basicity Makes the Difference: Improved Canavanine-Derived Inhibitors of the Proprotein Convertase Furin” (ACS Med Chem Lett, 2021).
The source made the active and inactive calls. The rule behind the calls is not given here.

What was measured:
[1] = tested on: Human orthopneumovirus; assay: Antiviral activity against RSV A2 infected in A549 cells assessed as reduction in plaque formation incubated for 72 hrs upto 10 uM followed by viral infection at MOI of 1 for 1 hr by multicycle replication assay; type: functional, organism-based; settings: human respiratory syncytial virus, dose microM <=10, time 72.0 hrs
Procedure, shortened: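 A549 human lung cells were inoculated with RSV A2 at MOI 1 for 1 h, washed, then kept with inhibitor at 0.5–10 μM (0.1–2.5 μM for one compound) or without inhibitor. Supernatants were collected at 16, 24, 48 and 72 h post infection. Titres (PFU/mL) were read by plaque assay, mean ± standard deviation, n = 3.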

[2] = target: Furin (Homo sapiens, UniProt P09958); assay: Inhibition of recombinant soluble human furin using Phac-Arg-Val-Arg-Arg-AMC fluorogenic substrate
Procedure, shortened: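 Enzyme kinetic assay under standard conditions at pH 7.0, using recombinant soluble human furin and the fluorogenic AMC substrate. Inhibition constants were determined from the kinetics.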

[3] = Toxicity in rat assessed as mortality at 1 mg/kg, iv; type: organism-based; settings: in vivo
[4] = Half life in Sprague-Dawley rat at 1 mg/kg, iv; type: ADME, organism-based; settings: in vivo
Procedure, shortened: (§1)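 Rat pharmacokinetics: single intravenous dose of 1 mg/kg or intraperitoneal dose of 2.5 mg/kg. Plasma inhibitor levels were followed over time, and half-life and total body clearance were derived for each route. Cmax and time to Cmax were also derived after intraperitoneal dosing.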

[5] = tested on: dengue virus type 2; assay: Antiviral activity against DENV-2 infected in african green monkey Vero 76 cells assessed as virus titer reduction incubated for 48 hrs by plaque assay; type: functional, organism-based
[6] = Cytotoxicity against african green monkey Vero 76 cells by Cell Titer Glo assay; type: cell-based; settings: chlorocebus sabaeus
[7] = Total body clearance in Sprague-Dawley rat at 1 mg/kg, iv; type: ADME, organism-based; settings: in vivo; procedure, shortened: as §1
[8] = tested on: West Nile virus; assay: Antiviral activity against West Nile virus infected in […] cells assessed as virus titer reduction incubated for 48 hrs by plaque assay; type: functional, organism-based; settings: Vero 76, 48 h
Procedure, shortened: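 Huh-7 cells infected with dengue virus type 2 (strain 16681) or West Nile virus, then cultured with inhibitor. Supernatants were collected 48 h post-infection and titrated by plaque assay on VeroE6 cells (n = 2, mean ± standard deviation). EC50 was calculated from the titer data.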

[9] = Half life in Sprague-Dawley rat at 2.5 mg/kg, ip; type: ADME, organism-based; settings: in vivo; procedure, shortened: as §1
[10] = Cmax in Sprague-Dawley rat at 2.5 mg/kg, ip; type: ADME, organism-based; design: route intraperitoneal, dose 2.5 mg/kg; settings: in vivo
Procedure, shortened: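 Rats received a single intraperitoneal dose of 2.5 mg/kg. Plasma drug levels were followed over time, and half-life, total body clearance, and peak plasma concentration with its time were derived from the concentration–time profile.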

[11] = Total body clearance in Sprague-Dawley rat at 2.5 mg/kg, ip; type: ADME, organism-based; settings: in vivo; procedure, shortened: as §1
[12] = Plasma concentration in Sprague-Dawley rat at 2.5 mg/kg, ip measured after 3 hrs; type: ADME, organism-based
[13] = target: Plasminogen (Homo sapiens, UniProt P00747); assay: Inhibition pf human plasmin using Mes-Darg-Phe-Arg-AMC as substrate by fluorescence assay
[14] = target: Prothrombin (Bos taurus, UniProt P00735); assay: Inhibition of bovine thrombin using Tos-Gly-Pro-Arg-AMC as substrate by fluorescence assay
[15] = target: Coagulation factor X (Homo sapiens, UniProt P00742); assay: Inhibition of human factor Xa using Mes-Darg-Pro-Arg-AMC as flurogenic substrate by fluorescence assay
Chain of Coagulation factor X (P00742 41-179 limits assumed): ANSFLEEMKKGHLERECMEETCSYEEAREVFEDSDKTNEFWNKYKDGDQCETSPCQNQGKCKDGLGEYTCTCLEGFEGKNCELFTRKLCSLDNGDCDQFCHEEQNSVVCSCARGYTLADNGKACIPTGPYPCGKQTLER
Chain of Coagulation factor X (P00742 235-488 limits assumed): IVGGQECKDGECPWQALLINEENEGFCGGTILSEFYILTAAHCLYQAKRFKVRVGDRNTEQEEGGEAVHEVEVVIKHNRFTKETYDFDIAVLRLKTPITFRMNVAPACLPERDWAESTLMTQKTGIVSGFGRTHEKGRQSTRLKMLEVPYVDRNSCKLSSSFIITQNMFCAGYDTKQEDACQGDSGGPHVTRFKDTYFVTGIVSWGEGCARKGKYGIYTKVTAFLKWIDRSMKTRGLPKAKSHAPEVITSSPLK

Chain of Furin (P09958 whole entry): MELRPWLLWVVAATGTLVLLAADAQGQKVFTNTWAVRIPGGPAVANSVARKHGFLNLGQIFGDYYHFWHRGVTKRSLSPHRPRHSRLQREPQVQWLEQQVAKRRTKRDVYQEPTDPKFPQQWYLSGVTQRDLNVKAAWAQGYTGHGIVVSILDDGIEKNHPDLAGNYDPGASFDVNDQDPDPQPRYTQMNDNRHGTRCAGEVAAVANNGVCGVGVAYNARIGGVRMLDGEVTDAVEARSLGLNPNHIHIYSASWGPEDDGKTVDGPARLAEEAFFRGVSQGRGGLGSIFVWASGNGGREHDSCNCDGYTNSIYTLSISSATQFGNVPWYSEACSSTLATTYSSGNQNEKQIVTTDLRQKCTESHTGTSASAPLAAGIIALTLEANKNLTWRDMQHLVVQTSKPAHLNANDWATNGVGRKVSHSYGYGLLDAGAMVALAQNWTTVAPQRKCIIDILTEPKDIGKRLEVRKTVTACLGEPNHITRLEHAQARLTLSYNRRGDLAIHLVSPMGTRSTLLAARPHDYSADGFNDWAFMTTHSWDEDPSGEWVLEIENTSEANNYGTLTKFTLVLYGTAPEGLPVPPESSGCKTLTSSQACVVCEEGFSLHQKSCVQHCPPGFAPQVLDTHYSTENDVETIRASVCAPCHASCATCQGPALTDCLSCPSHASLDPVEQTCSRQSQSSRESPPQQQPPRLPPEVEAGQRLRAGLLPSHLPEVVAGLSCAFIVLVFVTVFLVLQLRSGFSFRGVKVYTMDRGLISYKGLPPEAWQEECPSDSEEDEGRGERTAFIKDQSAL
Chain of Plasminogen (P00747 97-580 limits assumed): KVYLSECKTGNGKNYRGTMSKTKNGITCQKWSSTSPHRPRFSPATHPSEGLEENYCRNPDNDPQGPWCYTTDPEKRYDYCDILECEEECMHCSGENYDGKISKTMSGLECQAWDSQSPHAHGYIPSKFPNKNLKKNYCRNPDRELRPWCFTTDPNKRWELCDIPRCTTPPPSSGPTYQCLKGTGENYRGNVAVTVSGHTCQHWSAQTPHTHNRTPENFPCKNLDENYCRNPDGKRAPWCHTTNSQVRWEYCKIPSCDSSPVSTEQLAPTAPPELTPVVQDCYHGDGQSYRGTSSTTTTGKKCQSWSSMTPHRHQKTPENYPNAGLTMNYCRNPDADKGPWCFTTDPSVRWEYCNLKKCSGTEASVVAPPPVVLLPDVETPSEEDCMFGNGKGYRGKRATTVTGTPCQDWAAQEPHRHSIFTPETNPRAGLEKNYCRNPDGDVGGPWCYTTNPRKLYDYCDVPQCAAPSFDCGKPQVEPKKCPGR
Chain of Plasminogen (P00747 581-810 limits assumed): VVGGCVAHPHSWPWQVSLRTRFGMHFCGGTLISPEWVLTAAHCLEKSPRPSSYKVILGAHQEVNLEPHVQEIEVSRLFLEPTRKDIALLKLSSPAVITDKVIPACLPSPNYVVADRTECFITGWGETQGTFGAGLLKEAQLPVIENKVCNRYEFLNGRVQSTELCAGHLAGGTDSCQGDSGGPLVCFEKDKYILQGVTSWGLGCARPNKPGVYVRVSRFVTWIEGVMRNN

Question: With `CC(C)(C)[C@H](NC(=O)[C@H](CCONC(=N)N)NC(=O)Cc1ccc(CN)cc1)C(=O)N[C@@H](CCCCN)C(=O)NCc1ccc(C(=N)N)cc1` as the compound, how does the Activity [1] read?
Answer: inactive

Question: With `CC(C)(C)[C@H](NC(=O)[C@H](CCCNC(=N)N)NC(=O)Cc1ccc(CN)cc1)C(=O)N[C@@H](CCONC(=N)N)C(=O)NCc1ccc(C(=N)N)cc1` as the compound, how does the Ki [2] read?
Answer: 0.0768 nM

Question: Which results are given for `CC(C)(C)[C@H](NC(=O)[C@H](CCONC(=N)N)NC(=O)Cc1ccc(CNC(=N)N)cc1)C(=O)N[C@@H](CCCCN)C(=O)NCc1ccc(C(=N)N)cc1`?
Answer: Ki [2]: 0.0363 nM; Activity [1]: Active

Question: For `CC(C)(C)[C@H](NC(=O)[C@H](CCONC(=N)N)NC(=O)Cc1ccc(CNC(=N)N)cc1)C(=O)N[C@@H](CCONC(=N)N)C(=O)NCc1ccc(C(=N)N)cc1`, which Activity [3] is on record?
Answer: Non-Toxic

Question: What about the half-life [4] of the same compound?
Answer: 54 min

Question: What about the EC50 [5] of the same compound?
Answer: 1500 nM

Question: What about the CC50 [6] of the same compound?
Answer: > 50 µM

Question: And the clearance [7]?
Answer: 7.37 mL/min/kg

Question: What about the EC50 [8] of the same compound?
Answer: 1460 nM

Question: What about the half-life [9] of the same compound?
Answer: 96 min

Question: What about the Activity [1] of the same compound?
Answer: Active

Question: What about the Cmax [10] of the same compound?
Answer: 3160 ng/mL

Question: And the CL/F [11]?
Answer: 4.55 mL/min/kg

Question: And the concentration at 3 h [12]?
Answer: > 1000 ng/mL

Question: With `CC(C)(C)[C@H](NC(=O)[C@H](CCCNC(=N)N)NC(=O)Cc1ccc(CNC(=N)N)cc1)C(=O)N[C@@H](CCCNC(=N)N)C(=O)NCc1ccc(C(=N)N)cc1` as the compound, how does the Ki [13] read?
Answer: > 3 µM

Question: And the EC50 [5]?
Answer: 760 nM

Question: What about the CC50 [6] of the same compound?
Answer: > 50 µM

Question: What about the Ki [14] of the same compound?
Answer: > 3 µM

Question: What about the EC50 [8] of the same compound?
Answer: 910 nM

Question: And the Activity [1]?
Answer: Active

Question: What about the Ki [15] of the same compound?
Answer: > 3 µM

Question: Which Ki [2] does the source give for `CC(C)(C)[C@H](NC(=O)[C@H](CCCNC(=N)N)NC(=O)Cc1ccc(CNC(=N)N)cc1)C(=O)N[C@@H](CCONC(=N)N)C(=O)NCc1ccc(C(=N)N)cc1` here?
Answer: 0.0131 nM

Question: Which Ki [2] does the source give for `CC(C)(C)[C@H](NC(=O)[C@H](CCONC(=N)N)NC(=O)Cc1ccc(CN)cc1)C(=O)N[C@@H](CCONC(=N)N)C(=O)NCc1ccc(C(=N)N)cc1` here?
Answer: 0.0342 nM
